From ChEMBL document CHEMBL1132314, “Synthesis and amyloid binding properties of rhenium complexes: preliminary progress toward a reagent for SPECT imaging of Alzheimer's disease brain” (J Med Chem, 1999)

Experiments:
[1] = Bmax value was measured on A-beta-40 fibrils at high salt
Summary of the method: (§1)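 Synthetic Aβ40 fibrils (50 µM total Aβ40 stock, 20 µL added to 180 µL probe solution) were incubated with probe at 2–18 µM final in pH 7.4 10 mM phosphate, with 100 or 0 mM NaCl. Stocks for the Re complexes were in methanol, ≤3 vol % final. The mixture was held 1 h at 25 °C, then fibrils were pelleted by centrifugation.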

[2] = max value was measured on A-beta-40 fibrils at low salt; summary of the method: as §1
[3] = Apparent dissociation constant was measured at 10 mM salt; summary of the method: as §1
[4] = Apparent dissociation constant was measured at 110 mM salt; summary of the method: as §1
[5] = Partition coefficient (P); conditions: octanol/water

For `Nc1c(/N=N/c2ccc(-c3ccc(/N=N/c4cc(S(=O)(=O)O)c5ccccc5c4N)cc3)cc2)cc(S(=O)(=O)O)c2ccccc12` [CONGO RED], the Bmax [1] was 2.6, the Bmax [2] was 0.6 and the Kd [3] was 1100 nM. It also gave a Kd [4] of 1500 nM and a P [5] of 0.16.
